# In ChEMBL document CHEMBL1255446, “Combinations of mutations in the connection domain of human immunodeficiency virus type 1 reverse transcriptase: assessing the impact on nucleoside and nonnucleoside reverse transcriptase inhibitor resistance” (2010):
# What was measured:
# Type in all cases: functional
# [1] = tested on: Human immunodeficiency virus 1; test: Antiviral activity against HIV1 with RT connection domain T369V mutant transfected in HEK293 cells assessed as inhibition of viral replication relative to HIV1 NL4-3
# How it was run: (§1)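 Single-replication-cycle (PhenoSense) assay. Site-directed mutant RT pseudoviruses were made by cotransfecting 293 cells with RTV plasmid plus an amphotropic MLV Env plasmid, harvested at 48 h, and used to infect fresh 293 cells. Serial drug dilutions were added before infection. Luciferase was read ~72 h post-infection, % inhibition was computed, and EC50 was taken from the curves. Values are fold change versus NL4-3 reference run in the same experiment.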
# [2] = tested on: Human immunodeficiency virus 1; test: Antiviral activity against HIV1 with RT connection domain G190A mutant transfected in HEK293 cells assessed as inhibition of viral replication relative to HIV1 NL4-3; how it was run: as §1
# [3] = tested on: Human immunodeficiency virus 1; test: Antiviral activity against HIV1 with RT connection domain K103N/T369I/N348I mutant transfected in HEK293 cells assessed as inhibition of viral replication relative to HIV1 NL4-3; how it was run: as §1
# [4] = tested on: Human immunodeficiency virus 1; test: Antiviral activity against HIV1 with RT connection domain G190A/T369I/N348I mutant transfected in HEK293 cells assessed as inhibition of viral replication relative to HIV1 NL4-3; how it was run: as §1
# [5] = tested on: Human immunodeficiency virus 1; test: Antiviral activity against HIV1 with RT connection domain T369I mutant transfected in HEK293 cells assessed as inhibition of viral replication relative to HIV1 NL4-3; how it was run: as §1
# [6] = tested on: Human immunodeficiency virus 1; test: Antiviral activity against HIV1 with RT connection domain G190A/N348Ib mutant transfected in HEK293 cells assessed as inhibition of viral replication relative to HIV1 NL4-3; how it was run: as §1
# [7] = tested on: Human immunodeficiency virus 1; test: Antiviral activity against HIV1 with RT connection domain Y181C/T369I mutant transfected in HEK293 cells assessed as inhibition of viral replication relative to HIV1 NL4-3; how it was run: as §1
# [8] = tested on: Human immunodeficiency virus 1; test: Antiviral activity against HIV1 with RT connection domain L100I mutant transfected in HEK293 cells assessed as inhibition of viral replication relative to HIV1 NL4-3; how it was run: as §1
# [9] = tested on: Human immunodeficiency virus 1; test: Antiviral activity against HIV1 with RT connection domain L100I/T369I/N348I mutant transfected in HEK293 cells assessed as inhibition of viral replication relative to HIV1 NL4-3; how it was run: as §1
# [10] = tested on: Human immunodeficiency virus 1; test: Antiviral activity against HIV1 with RT connection domain G190S/T369I mutant transfected in HEK293 cells assessed as inhibition of viral replication relative to HIV1 NL4-3; how it was run: as §1
# [11] = tested on: Human immunodeficiency virus 1; test: Antiviral activity against HIV1 with RT connection domain Y181C/T369I/N348I mutant transfected in HEK293 cells assessed as inhibition of viral replication relative to HIV1 NL4-3; how it was run: as §1
# [12] = tested on: Human immunodeficiency virus 1; test: Antiviral activity against HIV1 with RT connection domain Y181C mutant transfected in HEK293 cells assessed as inhibition of viral replication relative to HIV1 NL4-3; how it was run: as §1
# [13] = tested on: Human immunodeficiency virus 1; test: Antiviral activity against HIV1 with RT connection domain L100I/N348I mutant transfected in HEK293 cells assessed as inhibition of viral replication relative to HIV1 NL4-3; how it was run: as §1
# [14] = tested on: Human immunodeficiency virus 1; test: Antiviral activity against HIV1 with RT connection domain Y181C/N348I mutant transfected in HEK293 cells assessed as inhibition of viral replication relative to HIV1 NL4-3; how it was run: as §1
# [15] = tested on: Human immunodeficiency virus 1; test: Antiviral activity against HIV1 with RT connection domain K103N/N348I mutant transfected in HEK293 cells assessed as inhibition of viral replication relative to HIV1 NL4-3; how it was run: as §1
# [16] = tested on: Human immunodeficiency virus 1; test: Antiviral activity against HIV1 with RT connection domain G190A/T369I mutant transfected in HEK293 cells assessed as inhibition of viral replication relative to HIV1 NL4-3; how it was run: as §1
# [17] = tested on: Human immunodeficiency virus 1; test: Antiviral activity against HIV1 with RT connection domain G190S mutant transfected in HEK293 cells assessed as inhibition of viral replication relative to HIV1 NL4-3; how it was run: as §1
# [18] = tested on: Human immunodeficiency virus 1; test: Antiviral activity against HIV1 with RT connection domain L100I/T369I mutant transfected in HEK293 cells assessed as inhibition of viral replication relative to HIV1 NL4-3; how it was run: as §1
# [19] = tested on: Human immunodeficiency virus 1; test: Antiviral activity against HIV1 with RT connection domain G190S/N348I mutant transfected in HEK293 cells assessed as inhibition of viral replication relative to HIV1 NL4-3; how it was run: as §1
# [20] = tested on: Human immunodeficiency virus 1; test: Antiviral activity against HIV1 with RT connection domain N348I mutant transfected in HEK293 cells assessed as inhibition of viral replication relative to HIV1 NL4-3; how it was run: as §1
# [21] = tested on: Human immunodeficiency virus 1; test: Antiviral activity against HIV1 with RT connection domain K103N/T369I mutant transfected in HEK293 cells assessed as inhibition of viral replication relative to HIV1 NL4-3; how it was run: as §1
# [22] = tested on: Human immunodeficiency virus 1; test: Antiviral activity against HIV1 with RT connection domain G190S/T369I/N348I mutant transfected in HEK293 cells assessed as inhibition of viral replication relative to HIV1 NL4-3; how it was run: as §1
# [23] = tested on: Human immunodeficiency virus 1; test: Antiviral activity against HIV1 with RT connection domain K103N mutant transfected in HEK293 cells assessed as inhibition of viral replication relative to HIV1 NL4-3; how it was run: as §1
# [24] = tested on: Human immunodeficiency virus 1; test: Antiviral activity against HIV1 with RT connection domain T369I/N348I mutant transfected in HEK293 cells assessed as inhibition of viral replication relative to HIV1 NL4-3; how it was run: as §1
SMILES,fold change (FC) [1],fold change (FC) [2],fold change (FC) [3],fold change (FC) [4],fold change (FC) [5],fold change (FC) [6],fold change (FC) [7],fold change (FC) [8],fold change (FC) [9],fold change (FC) [10],fold change (FC) [11],fold change (FC) [12],fold change (FC) [13],fold change (FC) [14],fold change (FC) [15],fold change (FC) [16],fold change (FC) [17],fold change (FC) [18],fold change (FC) [19],fold change (FC) [20],further results
CC(C)Nc1cccnc1N1CCN(C(=O)c2cc3cc(NS(C)(=O)=O)ccc3[nH]2)CC1 [DELAVIRDINE],5.5,0.3,>250,5.9,5.2,1.1,>250,34,>250,0.6,>250,44.7,90.7,>250,>250,1.2,0.3,49.7,0.9,3.4,fold change (FC) [21]: >250; fold change (FC) [22]: 6.9; fold change (FC) [23]: 75.7; fold change (FC) [24]: 29.8
O=C1Nc2ccc(Cl)cc2[C@@](C#CC2CC2)(C(F)(F)F)O1 [EFAVIRENZ],3.1,5.2,>700,>700,2.4,26,4,9,137.7,>700,17,1.7,16,3.2,115,33.7,63,13.6,>700,1.9,fold change (FC) [21]: 164.1; fold change (FC) [22]: >700; fold change (FC) [23]: 21.3; fold change (FC) [24]: 8.1
Cc1ccnc2c1NC(=O)c1cccnc1N2C1CC1 [NEVIRAPINE],9.2,127.7,>400,>400,8.4,>400,>400,2.1,56.3,>400,>400,317,5.3,>400,>400,>400,145,4.8,>400,4.1,fold change (FC) [21]: >400; fold change (FC) [22]: >400; fold change (FC) [23]: 81; fold change (FC) [24]: 58.6
Cc1cn([C@H]2C[C@H](N=[N+]=[N-])[C@@H](CO)O2)c(=O)[nH]c1=O [ZIDOVUDINE],2.1,1.1,7.9,4.2,2.7,2,0.9,0.1,0.5,0.7,2.2,0.3,0.3,0.7,2.6,1.7,0.8,0.2,1.7,2.4,fold change (FC) [21]: 2.3; fold change (FC) [22]: 5.8; fold change (FC) [23]: 1.1; fold change (FC) [24]: 5.4
